Measured values from ChEMBL document CHEMBL4118058, “Amino Acid Conjugated Anthraquinones from the Marine-Derived Fungus Penicillium sp. SCSIO sof101” (J Nat Prod, 2017).
pIC50: −log10 of the molar value. Activity calls are given as the source filed them. No cut-off for these calls is given here.

Assays:
Jurkat [1] = test: Cytotoxicity against human Jurkat T cells assessed as reduction in cell viability after 72 hrs by alamar blue assay; format: cell-based
How it was run: (§1)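 Cells seeded at 2 × 10^4 cells/well and exposed to compound for 72 h. DMSO was the negative control and doxorubicin the positive control. AlamarBlue (1:10 dilution) was then added for 4 h at 37 °C, and absorbance was read at 590 nm.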

HeLa = test: Cytotoxicity against human HeLa cells assessed as reduction in cell viability after 72 hrs by alamar blue assay; format: cell-based; how it was run: as §1
K562 = test: Cytotoxicity against human K562 cells assessed as reduction in cell viability after 72 hrs by alamar blue assay; format: cell-based; details: K562, 72 h; how it was run: as §1
Jurkat [2] = test: Anti-inflammatory activity in PMA/ionomycin stimulated human Jurkat T cells assessed as reduction in IL-2 secretion preincubated for 20 mins followed by PMA/ionomycin stimulation measured after 12 hrs by ELISA; format: functional, cell-based
How it was run: (§2)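 Jurkat T cells seeded at 1 × 10^5 cells/well and pretreated with compound for 20 min, then stimulated with PMA (40 nM) plus ionomycin (1 μM) for 12 h at 37 °C. DMSO was the negative control and FK506 (100 nM) the positive control. IL-2 in 100 μL supernatant was measured by sandwich ELISA with streptavidin detector and TMB substrate, read at 450 nm.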

Jurkat [3] = test: Anti-inflammatory activity in PMA/ionomycin stimulated human Jurkat T cells assessed as reduction in IL-2 secretion at 20 uM preincubated for 20 mins followed by PMA/ionomycin stimulation measured after 12 hrs by ELISA; format: functional, cell-based; how it was run: as §2

Work on `O=C1c2cc(CO)cc(O)c2C(=O)c2c1cc(O)c(Cl)c2O` yielded a pIC50 (Jurkat [1]) of less than 5.00, a pIC50 (HeLa) of less than 5.00 and a pIC50 (K562) of less than 5.00.
`C=CC[C@@H]1/C=C(\C)C[C@H](C)C[C@H](OC)[C@H]2O[C@@](O)(C(=O)C(=O)N3CCCC[C@H]3C(=O)O[C@H](/C(C)=C/[C@@H]3CC[C@@H](O)[C@H](OC)C3)[C@H](C)[C@@H](O)CC1=O)[C@H](C)C[C@@H]2OC` [TACROLIMUS ANHYDROUS] showed a pIC50 (Jurkat [2]) of 5.24.
For `COC(=O)[C@@H](NC(=O)c1cc(O)c2c(c1)C(=O)c1cc(O)cc(O)c1C2=O)C(C)C`, the Activity (Jurkat [3]) was “Active”, the pIC50 (Jurkat [2]) was 5.39 and the pIC50 (Jurkat [1]) was less than 5.00. For the same compound, the pIC50 (HeLa) was less than 5.00 and the pIC50 (K562) was less than 5.00.
For `CC(C)[C@H](NC(=O)c1cc(O)c2c(c1)C(=O)c1cc(O)cc(O)c1C2=O)C(=O)O`, the Activity (Jurkat [3]) was “Active”, the pIC50 (Jurkat [1]) was less than 5.00 and the pIC50 (HeLa) was less than 5.00. It also gave a pIC50 (K562) of less than 5.00.
In the case of `O=C(O)c1cc(O)c2c(c1)C(=O)c1cc(O)cc(O)c1C2=O` [EMODIC ACID], the Activity (Jurkat [3]) was “Active”, the pIC50 (Jurkat [1]) was less than 5.00 and the pIC50 (HeLa) was less than 5.00. The pIC50 (K562) was less than 5.00.
In the case of `CCC(C)[C@H](NC(=O)c1cc(O)c2c(c1)C(=O)c1cc(O)cc(O)c1C2=O)C(=O)OC` (some centres undefined), the Activity (Jurkat [3]) was “Active”, the pIC50 (Jurkat [2]) was 4.92 and the pIC50 (Jurkat [1]) was less than 5.00. For the same compound, the pIC50 (HeLa) was less than 5.00 and the pIC50 (K562) was less than 5.00.
In the case of `CCC(C)[C@H](NC(=O)c1cc(O)c2c(c1)C(=O)c1cc(O)c(Cl)c(O)c1C2=O)C(=O)O` (some centres undefined), the Activity (Jurkat [3]) was “Active”, the pIC50 (Jurkat [1]) was less than 5.00 and the pIC50 (HeLa) was less than 5.00. The pIC50 (K562) was less than 5.00.
In the case of `CCC(C)[C@H](NC(=O)c1cc(O)c2c(c1)C(=O)c1cc(O)cc(O)c1C2=O)C(=O)O` (some centres undefined), the Activity (Jurkat [3]) was “Active”, the pIC50 (Jurkat [2]) was 5.27 and the pIC50 (Jurkat [1]) was less than 5.00. It also gave a pIC50 (HeLa) of less than 5.00 and a pIC50 (K562) of less than 5.00.
`C[C@H](NC(=O)c1cc(O)c2c(c1)C(=O)c1cc(O)cc(O)c1C2=O)C(=O)O` was tested, and the Activity (Jurkat [3]) was “Active”, the pIC50 (Jurkat [1]) was less than 5.00 and the pIC50 (HeLa) was less than 5.00. It also gave a pIC50 (K562) of less than 5.00.
For `CC(C)[C@H](NC(=O)c1cc(O)c2c(c1)C(=O)c1cc(O)c(Cl)c(O)c1C2=O)C(=O)O`, the Activity (Jurkat [3]) was “Active”, the pIC50 (Jurkat [2]) was 5.29 and the pIC50 (Jurkat [1]) was less than 5.00. It also gave a pIC50 (HeLa) of less than 5.00 and a pIC50 (K562) of less than 5.00.
For `CC(C)C[C@H](NC(=O)c1cc(O)c2c(c1)C(=O)c1cc(O)c(Cl)c(O)c1C2=O)C(=O)O`, the Activity (Jurkat [3]) was “Active”, the pIC50 (Jurkat [1]) was less than 5.00 and the pIC50 (HeLa) was less than 5.00. For the same compound, the pIC50 (K562) was less than 5.00.
